Source: ChEMBL document CHEMBL2380302, “Synthesis of 3-O-propargylated betulinic acid and its 1,2,3-triazoles as potential apoptotic agents” (Eur J Med Chem, 2013)
Activity calls are given as the source filed them. No cut-off for these calls is given here.

How the values were obtained:
MCF7 [1] = assay: Cytotoxicity against human MCF7 cells after 48 hrs by SRB assay; format: functional, cell-based; conditions: MCF7, 48 h
HCT-15 [2] = assay: Cytotoxicity against human HCT15 cells at 10 uM after 48 hrs by SRB assay; format: functional; conditions: HCT-15, 48 h, read-out: GI
PC-3 [3] = assay: Cytotoxicity against human PC3 cells after 48 hrs by SRB assay; format: functional, cell-based; conditions: PC-3, 48 h
THP-1 [4] = assay: Cytotoxicity against human THP1 cells at 10 uM after 48 hrs by SRB assay; format: functional; conditions: THP-1, 48 h, read-out: GI
HL-60 [5] = assay: Cytotoxicity against human HL60 cells at 50 uM after 48 hrs by SRB assay; format: functional; conditions: HL-60, 48 h, read-out: GI
HEp-2 [6] = assay: Cytotoxicity against human Hep2 cells after 48 hrs by SRB assay; format: functional, cell-based; conditions: HEp-2, 48 h
HEp-2 [7] = assay: Cytotoxicity against human Hep2 cells at 30 uM after 48 hrs by SRB assay; format: functional; conditions: HEp-2, 48 h, read-out: GI
HL-60 [8] = assay: Cytotoxicity against human HL60 cells at 10 uM after 48 hrs by SRB assay; format: functional; conditions: HL-60, 48 h, read-out: GI
HCT-15 [9] = assay: Cytotoxicity against human HCT15 cells at 30 uM after 48 hrs by SRB assay; format: functional; conditions: HCT-15, 48 h, read-out: GI
HEp-2 [10] = assay: Cytotoxicity against human Hep2 cells at 10 uM after 48 hrs by SRB assay; format: functional; conditions: HEp-2, 48 h, read-out: GI
HEp-2 [11] = assay: Cytotoxicity against human Hep2 cells at 50 uM after 48 hrs by SRB assay; format: functional; conditions: HEp-2, 48 h, read-out: GI
HL-60 [12] = assay: Induction of apoptosis in human HL60 cells assessed as DNA ladder formation at 20 to 30 uM after 24 hrs by DNA agarose gel electrophoresis; format: functional, cell-based
Summary of the method: (§1)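 DNA fragmentation assay in HL-60 cells (2 × 10⁶ cells/well) or CV-1 cells, treated for 24 h. Cells were lysed in Tris–HCl pH 8.0/NaCl/EDTA/Triton X-100 with proteinase K (200 µg/mL) at 50 °C for 1 h, then DNase-free RNase for 90 min. DNA was phenol:chloroform extracted and ethanol precipitated. Gels were 1% agarose in TAE at 80 V for 1.5 h. Camptothecin (5 µM, 6 h) served as positive control in HL-60.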

SF-295 [13] = assay: Cytotoxicity against human SF295 cells at 10 uM after 48 hrs by SRB assay; format: functional; conditions: SF-295, 48 h, read-out: GI
THP-1 [14] = assay: Cytotoxicity against human THP1 cells at 50 uM after 48 hrs by SRB assay; format: functional; conditions: THP-1, 48 h, read-out: GI
HL-60 [15] = assay: Cytotoxicity against human HL60 cells at 30 uM after 48 hrs by SRB assay; format: functional; conditions: HL-60, 48 h, read-out: GI
A549 [16] = assay: Cytotoxicity against human A549 cells at 30 uM after 48 hrs by SRB assay; format: functional; conditions: A549, 48 h, read-out: GI
MCF7 [17] = assay: Cytotoxicity against human MCF7 cells at 30 uM after 48 hrs by SRB assay; format: functional; conditions: MCF7, 48 h, read-out: GI
MCF7 [18] = assay: Cytotoxicity against human MCF7 cells at 50 uM after 48 hrs by SRB assay; format: functional; conditions: MCF7, 48 h, read-out: GI
DU-145 [19] = assay: Cytotoxicity against human DU145 cells after 48 hrs by SRB assay; format: functional, cell-based; conditions: DU-145, 48 h
PC-3 [20] = assay: Cytotoxicity against human PC3 cells at 10 uM after 48 hrs by SRB assay; format: functional; conditions: PC-3, 48 h, read-out: GI
HCT-15 [21] = assay: Cytotoxicity against human HCT15 cells after 48 hrs by SRB assay; format: functional, cell-based; conditions: HCT-15, 48 h
HL-60 [22] = assay: Cytotoxicity against human HL60 cells after 48 hrs by SRB assay; format: functional, cell-based; conditions: HL-60, 48 h
A549 [23] = assay: Cytotoxicity against human A549 cells after 48 hrs by SRB assay; format: functional, cell-based; conditions: A549, 48 h
HL-60 [24] = assay: Induction of apoptosis in human HL60 cells assessed as DNA ladder formation after 24 hrs by DNA agarose gel electrophoresis; format: functional; summary of the method: as §1
HL-60 [25] = assay: Induction of apoptosis in human HL60 cells assessed as change in mitochondrial membrane potential after 24 hrs using rhodamine-123 staining by fluorescence based confocal microscopy analysis; format: functional, cell-based
Summary of the method: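 HL-60 cells (6 × 10⁴/mL/well) were treated for 24 h. Rhodamine-123 (1 µM) was added in serum-free medium 30 min before the end, in the dark. Cells were then washed and resuspended in PBS. Fluorescence loss was viewed by confocal microscopy with 488 nm laser excitation. Each experiment was done twice.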

MCF7 [26] = assay: Cytotoxicity against human MCF7 cells at 10 uM after 48 hrs by SRB assay; format: functional; conditions: MCF7, 48 h, read-out: GI
HCT-15 [27] = assay: Cytotoxicity against human HCT15 cells at 50 uM after 48 hrs by SRB assay; format: functional; conditions: HCT-15, 48 h, read-out: GI
DU-145 [28] = assay: Cytotoxicity against human DU145 cells at 30 uM after 48 hrs by SRB assay; format: functional; conditions: DU-145, 48 h, read-out: GI
THP-1 [29] = assay: Cytotoxicity against human THP1 cells at 30 uM after 48 hrs by SRB assay; format: functional; conditions: THP-1, 48 h, read-out: GI
SF-295 [30] = assay: Cytotoxicity against human SF295 cells at 30 uM after 48 hrs by SRB assay; format: functional; conditions: SF-295, 48 h, read-out: GI
SF-295 [31] = assay: Cytotoxicity against human SF295 cells after 48 hrs by SRB assay; format: functional, cell-based; conditions: SF-295, 48 h
CV-1 = assay: Induction of apoptosis in african green monkey CV1 cells assessed as DNA ladder formation at 10 to 60 uM after 24 hrs by DNA agarose gel electrophoresis; format: cell-based; conditions: chlorocebus aethiops, cv-1, 24 h; summary of the method: as §1
SF-295 [32] = assay: Cytotoxicity against human SF295 cells at 50 uM after 48 hrs by SRB assay; format: functional; conditions: SF-295, 48 h, read-out: GI
THP-1 [33] = assay: Inhibition of cell migration in human THP1 cells at 1 to 30 uM after 24 hrs by wound-healing assay; format: functional, cell-based
Summary of the method: (§2)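 THP-1 monolayers (3×10⁵ cells/mL/well) were scratched with a pipette tip and washed three times with PBS. Test samples were added for 24 h, then fresh medium was added until the control wound healed. Wounds were imaged with a 10× objective at 0 h and 24 h. Migration was quantified as the distance between wound edges.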

THP-1 [34] = assay: Inhibition of cell invasion in human THP1 cells at 1 to 30 uM after 24 hrs by wound-healing assay; format: functional, cell-based; summary of the method: as §2
A549 [35] = assay: Cytotoxicity against human A549 cells at 50 uM after 48 hrs by SRB assay; format: functional; conditions: A549, 48 h, read-out: GI
A549 [36] = assay: Cytotoxicity against human A549 cells at 10 uM after 48 hrs by SRB assay; format: functional; conditions: A549, 48 h, read-out: GI
DU-145 [37] = assay: Cytotoxicity against human DU145 cells at 10 uM after 48 hrs by SRB assay; format: functional; conditions: DU-145, 48 h, read-out: GI
PC-3 [38] = assay: Cytotoxicity against human PC3 cells at 30 uM after 48 hrs by SRB assay; format: functional; conditions: PC-3, 48 h, read-out: GI
THP-1 [39] = assay: Cytotoxicity against human THP1 cells after 48 hrs by SRB assay; format: functional, cell-based; conditions: THP-1, 48 h
HL-60 [40] = assay: Ratio of betulinic acid IC50 to compound IC50 for human HL60 cells; format: functional
DU-145 [41] = assay: Cytotoxicity against human DU145 cells at 50 uM after 48 hrs by SRB assay; format: functional; conditions: DU-145, 48 h, read-out: GI
THP-1 [42] = assay: Inhibition of colony formation in human THP1 cells using crystal violet staining after 24 hrs by clonogenic assay; format: functional, cell-based
Summary of the method: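 THP-1 cells from log-phase culture were plated at clonogenic dilution. After 24 h they were treated for 24 h, then incubated for at least six potential divisions (colonies >50 cells). Colonies were fixed and stained with 6% glutaraldehyde plus 0.5% crystal violet for 30 min, washed with water and air-dried.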

PC-3 [43] = assay: Cytotoxicity against human PC3 cells at 50 uM after 48 hrs by SRB assay; format: functional; conditions: PC-3, 48 h, read-out: GI

`C=C(C)[C@@H]1CC[C@]2(C(=O)O)CC[C@]3(C)[C@H](CC[C@@H]4[C@@]5(C)CC[C@H](OCc6cn(-c7cccc8c(O)cccc78)nn6)C(C)(C)[C@@H]5CC[C@]43C)[C@@H]12` was tested, and the IC50 (MCF7 [1]) was 9 µM, the inhibition of growth at 10 µM (HCT-15 [2]) was 40% and the IC50 (PC-3 [3]) was 16 µM. It also gave an inhibition of growth at 10 µM (THP-1 [4]) of 51%, an inhibition of growth at 50 µM (HL-60 [5]) of 98% and an IC50 (HEp-2 [6]) of 13 µM. The inhibition of growth at 30 µM (HEp-2 [7]) was 63%, the inhibition of growth at 10 µM (HL-60 [8]) was 63% and the inhibition of growth at 30 µM (HCT-15 [9]) was 64%. For the same compound, the inhibition of growth at 10 µM (HEp-2 [10]) was 45%, the inhibition of growth at 50 µM (HEp-2 [11]) was 74% and the Activity (HL-60 [12]) was “Active”. The inhibition of growth at 10 µM (SF-295 [13]) was 18%, the inhibition of growth at 50 µM (THP-1 [14]) was 92% and the inhibition of growth at 30 µM (HL-60 [15]) was 95%. The inhibition of growth at 30 µM (A549 [16]) was 60%, the inhibition of growth at 30 µM (MCF7 [17]) was 63% and the inhibition of growth at 50 µM (MCF7 [18]) was 82%. The IC50 (DU-145 [19]) was 14 µM, the inhibition of growth at 10 µM (PC-3 [20]) was 35% and the IC50 (HCT-15 [21]) was 15 µM. For the same compound, the IC50 (HL-60 [22]) was 3.5 µM, the IC50 (A549 [23]) was 16 µM and the Activity (HL-60 [24]) was “Dose-dependent effect”. The MED (HL-60 [24]) was 20 µM, the Activity (HL-60 [25]) was “Dose-dependent effect” and the inhibition of growth at 10 µM (MCF7 [26]) was 51%. For the same compound, the inhibition of growth at 50 µM (HCT-15 [27]) was 72%, the inhibition of growth at 30 µM (DU-145 [28]) was 69% and the inhibition of growth at 30 µM (THP-1 [29]) was 82%. For the same compound, the inhibition of growth at 30 µM (SF-295 [30]) was 61%, the IC50 (SF-295 [31]) was 25 µM and the Activity (CV-1) was “Non-toxic”. The inhibition of growth at 50 µM (SF-295 [32]) was 87%, the inhibition (THP-1 [33]) was “Active” and the inhibition (THP-1 [34]) was “Active”. The inhibition of growth at 50 µM (A549 [35]) was 72%, the inhibition of growth at 10 µM (A549 [36]) was 42% and the inhibition of growth at 10 µM (DU-145 [37]) was 38%. For the same compound, the inhibition of growth at 30 µM (PC-3 [38]) was 61%, the IC50 (THP-1 [39]) was 8 µM and the “Ratio IC50” value (HL-60 [40]) was 5. For the same compound, the inhibition of growth at 50 µM (DU-145 [41]) was 86%, the inhibition (THP-1 [42]) was “Dose-dependent effect” and the inhibition of growth at 50 µM (PC-3 [43]) was 94%.
